Data as given in ChEMBL document CHEMBL1157765, “Synthesis of DOTA-conjugated multimeric [Tyr3]octreotide peptides via a combination of Cu(I)-catalyzed "click" cycloaddition and thio acid/sulfonyl azide "sulfo-click" amidation and their in vivo evaluation” (J Med Chem, 2010).

Key:
[1] = test system: Kidney; experiment: Biodistribution in kidney of BALB/c mouse bearing rat AR42J cells at 0.37 MBq, iv after 2 hrs; assay type: ADME, organism-based, AR-42J; conditions: in vivo
In short: (§1)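 AR42J tumor grown in right flank of male BALB/c nude mice (20-25 g, 6-8 weeks) by sc injection of 5 × 10⁶ cells; used after ~2 weeks at 4-6 mm diameter. Groups of five received 0.37 MBq (0.1 μg) ¹¹¹In-DOTA conjugate iv via tail vein (labeled in 0.25 M NH₄OAc pH 5.5, 95 °C, 15 min). Tissues dissected at 2, 6 or 24 h, weighed, γ-counted against 1% injected-activity standards; %ID/g, mean ± SD.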

[2] = Biodistribution in tumor of BALB/c mouse bearing rat AR42J cells at 0.37 MBq, iv after 24 hrs; assay type: ADME, organism-based, Neoplasm, AR-42J; conditions: in vivo; in short: as §1
[3] = test system: Blood; experiment: Biodistribution in blood of BALB/c mouse bearing rat AR42J cells at 0.37 MBq, iv after 6 hrs; assay type: ADME, organism-based, AR-42J; conditions: in vivo; in short: as §1
[4] = test system: Stomach; experiment: Biodistribution in stomach of BALB/c mouse bearing rat AR42J cells at 0.37 MBq, iv after 24 hrs; assay type: ADME, organism-based, AR-42J; conditions: in vivo; in short: as §1
[5] = Biodistribution in adrenal gland of BALB/c mouse bearing rat AR42J cells at 0.37 MBq, iv after 2 hrs; assay type: ADME, organism-based, AR-42J; conditions: in vivo; in short: as §1
[6] = test system: Spleen; experiment: Biodistribution in spleen of BALB/c mouse bearing rat AR42J cells at 0.37 MBq, iv after 2 hrs; assay type: ADME, organism-based, AR-42J; conditions: in vivo; in short: as §1
[7] = Biodistribution in tumor of BALB/c mouse bearing rat AR42J cells at 0.37 MBq, iv after 2 hrs; assay type: ADME, organism-based, Neoplasm, AR-42J; conditions: in vivo; in short: as §1
[8] = test system: Stomach; experiment: Biodistribution in stomach of BALB/c mouse bearing rat AR42J cells at 0.37 MBq, iv after 6 hrs; assay type: ADME, organism-based, AR-42J; conditions: in vivo; in short: as §1
[9] = test system: Pancreas; experiment: Biodistribution in pancreas of BALB/c mouse bearing rat AR42J cells at 0.37 MBq, iv after 2 hrs; assay type: ADME, organism-based, AR-42J; conditions: in vivo; in short: as §1
[10] = test system: Blood; experiment: Biodistribution in blood of BALB/c mouse bearing rat AR42J cells at 0.37 MBq, iv after 2 hrs; assay type: ADME, organism-based, AR-42J; conditions: in vivo; in short: as §1
[11] = test system: Kidney; experiment: Biodistribution in kidney of BALB/c mouse bearing rat AR42J cells at 0.37 MBq, iv after 24 hrs; assay type: ADME, organism-based, AR-42J; conditions: in vivo; in short: as §1
[12] = test system: Liver; experiment: Biodistribution in liver of BALB/c mouse bearing rat AR42J cells at 0.37 MBq, iv after 24 hrs; assay type: ADME, organism-based, AR-42J; conditions: in vivo; in short: as §1
[13] = Octanol-water partition coefficient, log D at pH 7.4; assay type: physicochemical
In short: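 ¹¹¹In-labeled conjugate (~148 kBq) in PBS pH 7.4 mixed 1:1 with n-octanol and shaken 2 min. Phases separated by centrifugation (5 min, 250g); triplicate aliquots of each layer γ-counted. log D = log₁₀(octanol counts/aqueous counts), from at least two independent experiments.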

[14] = test system: Spleen; experiment: Biodistribution in spleen of BALB/c mouse bearing rat AR42J cells at 0.37 MBq, iv after 2 hrs under cold condition; assay type: ADME, organism-based, AR-42J; conditions: in vivo
In short: (§2)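 Receptor block: groups of three AR42J tumor-bearing male BALB/c nude mice co-injected iv via tail vein with 0.37 MBq (0.1 μg) ¹¹¹In-DOTA conjugate plus 50 μg octreotide. Killed by CO₂/O₂ at 2 h; blood, tumor and tissues dissected, weighed and γ-counted against 1% injected-activity standards; %ID/g reported as mean ± SD.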

[15] = test system: Pancreas; experiment: Biodistribution in pancreas of BALB/c mouse bearing rat AR42J cells at 0.37 MBq, iv after 24 hrs; assay type: ADME, organism-based, AR-42J; conditions: in vivo; in short: as §1
[16] = test system: Spleen; experiment: Biodistribution in spleen of BALB/c mouse bearing rat AR42J cells at 0.37 MBq, iv after 24 hrs; assay type: ADME, organism-based, AR-42J; conditions: in vivo; in short: as §1
[17] = Biodistribution in adrenal gland of BALB/c mouse bearing rat AR42J cells at 0.37 MBq, iv after 2 hrs under cold condition; assay type: ADME, organism-based, AR-42J; conditions: in vivo; in short: as §2
[18] = test system: Stomach; experiment: Biodistribution in stomach of BALB/c mouse bearing rat AR42J cells at 0.37 MBq, iv after 2 hrs; assay type: ADME, organism-based, AR-42J; conditions: in vivo; in short: as §1
[19] = test system: Liver; experiment: Biodistribution in liver of BALB/c mouse bearing rat AR42J cells at 0.37 MBq, iv after 2 hrs under cold condition; assay type: ADME, organism-based, AR-42J; conditions: in vivo; in short: as §2
[20] = test system: Pancreas; experiment: Biodistribution in pancreas of BALB/c mouse bearing rat AR42J cells at 0.37 MBq, iv after 6 hrs; assay type: ADME, organism-based, AR-42J; conditions: in vivo; in short: as §1
[21] = Biodistribution in tumor of BALB/c mouse bearing rat AR42J cells at 0.37 MBq, iv after 6 hrs; assay type: ADME, organism-based, Neoplasm, AR-42J; conditions: in vivo; in short: as §1
[22] = test system: Kidney; experiment: Biodistribution in kidney of BALB/c mouse bearing rat AR42J cells at 0.37 MBq, iv after 2 hrs under cold condition; assay type: ADME, organism-based, AR-42J; conditions: in vivo; in short: as §2
[23] = test system: Spleen; experiment: Biodistribution in spleen of BALB/c mouse bearing rat AR42J cells at 0.37 MBq, iv after 6 hrs; assay type: ADME, organism-based, AR-42J; conditions: in vivo; in short: as §1
[24] = Biodistribution in adrenal gland of BALB/c mouse bearing rat AR42J cells at 0.37 MBq, iv after 6 hrs; assay type: ADME, organism-based, AR-42J; conditions: in vivo; in short: as §1
[25] = Biodistribution in adrenal gland of BALB/c mouse bearing rat AR42J cells at 0.37 MBq, iv after 24 hrs; assay type: ADME, organism-based, AR-42J; conditions: in vivo; in short: as §1
[26] = target: Somatostatin receptor type 2 (Rattus norvegicus, UniProt P30680); experiment: Displacement of [111In]DOTA0,Tyr3]octreotide from SSTR2 receptor in rat AR42J cells; assay type: cell-based, AR-42J
Somatostatin receptor type 2, sequence (P30680 whole entry): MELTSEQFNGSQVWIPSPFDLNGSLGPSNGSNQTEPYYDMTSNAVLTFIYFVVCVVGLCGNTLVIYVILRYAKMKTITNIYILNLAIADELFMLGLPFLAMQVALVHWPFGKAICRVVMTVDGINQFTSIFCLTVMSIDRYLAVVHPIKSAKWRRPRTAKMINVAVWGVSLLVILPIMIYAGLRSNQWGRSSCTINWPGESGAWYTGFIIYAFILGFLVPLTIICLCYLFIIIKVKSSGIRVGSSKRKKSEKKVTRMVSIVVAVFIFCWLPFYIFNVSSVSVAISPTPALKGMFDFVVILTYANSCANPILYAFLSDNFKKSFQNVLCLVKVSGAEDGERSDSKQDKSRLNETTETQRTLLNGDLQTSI
In short: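 AR42J cells (DMEM, 10% FCS, 37 °C, 5% CO₂) seeded 8 × 10⁵/well and grown to confluence, washed with DMEM + 0.1% BSA. Incubated 3 h at 37 °C with [¹¹¹In-DOTA⁰,Tyr³]octreotide tracer (40 000 dpm) and unlabeled peptide at 0.1-300 nM. Washed twice; cell-bound activity γ-counted. IC₅₀ from fitted sigmoidal displacement curves with 95% CI.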

[27] = test system: Liver; experiment: Biodistribution in liver of BALB/c mouse bearing rat AR42J cells at 0.37 MBq, iv after 2 hrs; assay type: ADME, organism-based, AR-42J; conditions: in vivo; in short: as §1
[28] = Biodistribution in tumor of BALB/c mouse bearing rat AR42J cells at 0.37 MBq, iv after 2 hrs under cold condition; assay type: ADME, organism-based, Neoplasm, AR-42J; conditions: in vivo; in short: as §2
[29] = test system: Kidney; experiment: Biodistribution in kidney of BALB/c mouse bearing rat AR42J cells at 0.37 MBq, iv after 6 hrs; assay type: ADME, organism-based, AR-42J; conditions: in vivo; in short: as §1
[30] = test system: Stomach; experiment: Biodistribution in stomach of BALB/c mouse bearing rat AR42J cells at 0.37 MBq, iv after 2 hrs under cold condition; assay type: ADME, organism-based, AR-42J; conditions: in vivo; in short: as §2
[31] = test system: Blood; experiment: Biodistribution in blood of BALB/c mouse bearing rat AR42J cells at 0.37 MBq, iv after 24 hrs; assay type: ADME, organism-based, AR-42J; conditions: in vivo; in short: as §1
[32] = test system: Pancreas; experiment: Biodistribution in pancreas of BALB/c mouse bearing rat AR42J cells at 0.37 MBq, iv after 2 hrs under cold condition; assay type: ADME, organism-based, AR-42J; conditions: in vivo; in short: as §2
[33] = test system: Liver; experiment: Biodistribution in liver of BALB/c mouse bearing rat AR42J cells at 0.37 MBq, iv after 6 hrs; assay type: ADME, organism-based, AR-42J; conditions: in vivo; in short: as §1
[34] = test system: Blood; experiment: Biodistribution in blood of BALB/c mouse bearing rat AR42J cells at 0.37 MBq, iv after 2 hrs under cold condition; assay type: ADME, organism-based, AR-42J; conditions: in vivo; in short: as §2

With `C[C@@H](O)[C@@H]1NC(=O)[C@H](CCCCN)NC(=O)[C@@H](Cc2c[nH]c3ccccc23)NC(=O)[C@H](Cc2ccc(O)cc2)NC(=O)[C@@H](NC(=O)[C@@H](Cc2ccccc2)NC(=O)CCCCCn2cc(COc3cc(OCc4cn(CCCCCC(=O)N[C@H](Cc5ccccc5)C(=O)N[C@H]5CSSC[C@@H](C(=O)N[C@H](CO)[C@@H](C)O)NC(=O)[C@H]([C@@H](C)O)NC(=O)[C@H](CCCCN)NC(=O)[C@@H](Cc6c[nH]c7ccccc67)NC(=O)[C@H](Cc6ccc(O)cc6)NC5=O)nn4)cc(C(=O)NCCOc4cc(OCCNC(=O)c5cc(OCc6cn(CCCCCC(=O)N[C@H](Cc7ccccc7)C(=O)N[C@H]7CSSC[C@@H](C(=O)N[C@H](CO)[C@@H](C)O)NC(=O)[C@H]([C@@H](C)O)NC(=O)[C@H](CCCCN)NC(=O)[C@@H](Cc8c[nH]c9ccccc89)NC(=O)[C@H](Cc8ccc(O)cc8)NC7=O)nn6)cc(OCc6cn(CCCCCC(=O)N[C@H](Cc7ccccc7)C(=O)N[C@H]7CSSC[C@@H](C(=O)N[C@H](CO)[C@@H](C)O)NC(=O)[C@H]([C@@H](C)O)NC(=O)[C@H](CCCCN)NC(=O)[C@@H](Cc8c[nH]c9ccccc89)NC(=O)[C@H](Cc8ccc(O)cc8)NC7=O)nn6)c5)cc(C(=O)NS(=O)(=O)CCNC(=O)CN5CCN(CC(=O)O)CCN(CC(=O)O)CCN(CC(=O)O)CC5)c4)c3)nn2)CSSC[C@@H](C(=O)N[C@H](CO)[C@@H](C)O)NC1=O` the Drug uptake [1] was 4.62 % ID/g, the Drug uptake [2] was 1.53 % ID/g and the Drug uptake [3] was 0.62 % ID/g. The Drug uptake [4] was 1.13 % ID/g, the Drug uptake [5] was 4.05 % ID/g and the Drug uptake [6] was 16.84 % ID/g. For the same compound, the Drug uptake [7] was 0.52 % ID/g, the Drug uptake [8] was 1.4 % ID/g and the Drug uptake [9] was 1.02 % ID/g. It also gave a Drug uptake [10] of 0.27 % ID/g, a Drug uptake [11] of 10.6 % ID/g and a Drug uptake [12] of 52.71 % ID/g. It also gave a logD [13] of -0.71, a Drug uptake [14] of 23.45 % ID/g and a Drug uptake [15] of 1.17 % ID/g. It also gave a Drug uptake [16] of 20.26 % ID/g, a Drug uptake [17] of 54.56 % ID/g and a Drug uptake [18] of 1.04 % ID/g. For the same compound, the Drug uptake [19] was 2.96 % ID/g, the Drug uptake [20] was 2.04 % ID/g and the Drug uptake [21] was 1.03 % ID/g. For the same compound, the Drug uptake [22] was 7.44 % ID/g, the Drug uptake [23] was 23.92 % ID/g and the Drug uptake [24] was 18.98 % ID/g. For the same compound, the Drug uptake [25] was 11.39 % ID/g, the IC50 [26] was 14 nM and the Drug uptake [27] was 47.6 % ID/g. The Drug uptake [28] was 1.19 % ID/g, the Drug uptake [29] was 7.65 % ID/g and the Drug uptake [30] was 3.02 % ID/g. It also gave a Drug uptake [31] of 2.52 % ID/g, a Drug uptake [32] of 0.29 % ID/g and a Drug uptake [33] of 70.97 % ID/g. It also gave a Drug uptake [34] of 0.44 % ID/g.
